Seven molecules from ChEMBL document CHEMBL3124918, “Optimization of peptides that target human thymidylate synthase to inhibit ovarian cancer cell growth” (2014) can be followed below.

Activity calls are given as the source filed them. No cut-off for these calls is given here. Non-standard residues stand in square brackets, D forms with d. Residues, ends and D or L forms follow the SMILES beside them. Where only a bound is given, the exact number is not on record here.

The nature of test [1]: Upregulation of thymidylate synthase total protein level in 13-fold cisplatin-resistant human C13 cells at 5 uM after 48 hrs by Western blotting analysis. The class given is functional, cell-based. On the technique in general: In western blotting, separated proteins are transferred to a membrane and probed.
In test [2] the test system is 2008. The experiment in a line: Upregulation of thymidylate synthase total protein level in human 2008 cells at 5 uM after 48 hrs by Western blotting analysis. The class given is functional, cell-based.
For test [3], the target named is Thymidylate synthase (Homo sapiens) (UniProt P04818). The test is described as follows: Inhibition of human thymidylate synthase using dUMP as substrate at 75 uM after 1 hr by UV-vis spectrophotometric analysis in presence of mTHF relative to control. The essentials: (§1)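 Purified hTS, concentration by UV-vis (ε280 = 89 000 M−1 cm−1), preincubated 1 h with peptide in phosphate buffer pH 6.9 at 25 °C. Reaction in 50 mM TES pH 7.4 with 25 mM MgCl2, 6.5 mM HCHO, 1 mM EDTA, 75 mM βME, 0.6 mM dUMP, 0.15 mM mTHF. A340 followed 3 min. I% versus enzyme-alone control, mean ± SEM, n = 3.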

The nature of test [4]: Cytotoxicity against 10-fold cisplatin-resistant human A2780C/P cells cell survival at 10 uM after 72 hrs by crystal violet staining-based spectrophotometric analysis relative to control. The following applies: A2780cisR, read-out: Survival.
A further test has as its system A2780. The experiment in a line: Cytotoxicity against human A2780 cells assessed as cell survival at 10 uM after 72 hrs by crystal violet staining-based spectrophotometric analysis relative to control. As to conditions: A2780, 72 h, read-out: Survival.
A short description of test [5]: Cytotoxicity against 13-fold cisplatin-resistant human C13 cells cell survival at 10 uM after 72 hrs by crystal violet staining-based spectrophotometric analysis relative to control. As to conditions: C13, 72 h, read-out: Survival.
The test system of test [6] is 2008. The experiment in a line: Cytotoxicity against human 2008 cells assessed as cell survival at 10 uM after 72 hrs by crystal violet staining-based spectrophotometric analysis relative to control. The following applies: Homo sapiens, 2008, 72 h, read-out: Survival.
For test [7], the target named is Thymidylate synthase (Homo sapiens) (UniProt P04818). The experiment in a line: Inhibition of human thymidylate synthase using dUMP as substrate at 50 uM after 1 hr by UV-vis spectrophotometric analysis in presence of mTHF relative to control. The essentials:
as §1

Sequence of Thymidylate synthase (Homo sapiens) (P04818 2-313 limits assumed): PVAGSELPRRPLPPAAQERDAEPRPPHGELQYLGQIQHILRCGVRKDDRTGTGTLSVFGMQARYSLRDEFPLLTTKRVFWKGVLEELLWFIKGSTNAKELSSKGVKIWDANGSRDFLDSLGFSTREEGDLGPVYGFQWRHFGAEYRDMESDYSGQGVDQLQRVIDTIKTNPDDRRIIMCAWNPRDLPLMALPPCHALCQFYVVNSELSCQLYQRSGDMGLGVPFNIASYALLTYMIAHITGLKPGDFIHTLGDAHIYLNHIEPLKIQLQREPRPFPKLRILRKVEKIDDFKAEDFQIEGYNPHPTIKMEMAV

For `O=c1[nH]cc(F)c(=O)[nH]1`, the result (in test [1]; with 2008 [2]) was Active.
For the molecule `CC(C)C[C@H](N)C(=O)N[C@@H](CO)C(=O)N[C@@H](CS)C(=O)N[C@@H](CCC(N)=O)C(=O)O` (H-LSCQ-OH), the inhibition in test [3] worked out at 59%.
`CC(C)C[C@H](NC(=O)[C@@H](CCC(N)=O)NC(=O)[C@H](CS)NC(=O)[C@H](CO)NC(=O)[C@@H](N)CC(C)C)C(=O)N[C@@H](Cc1ccc(O)cc1)C(=O)N[C@@H](CCC(N)=O)C(=O)N[C@@H](CCCNC(=N)N)C(=O)O` (H-LSC[dQ]LYQR-OH): the viability at 10 µM in test [4] was 25%; with A2780, less than 50%; in test [5], 25%; in the test with 2008 [6] it was less than 50%.
Regarding H-CQLYQ-OH, in test [3], the inhibition came out at 52%.
Consider H-LSCQLYAR-OH, for which the inhibition in test [7] was determined as 60%.
Turning to H-LSCQLYQ-OH, in test [3], the inhibition was 56%.
For H-SCQLYQR-OH, in test [7], the inhibition is 54%.

A word on the inhibition: it is the change of the read-out against control, counted positive when it falls.
